Assay [1] concerns Staphylococcus aureus. As to the kind of experiment: Antimicrobial activity against intracellular beta-lactamase negative methicillin-susceptible Staphylococcus aureus ATCC 25923 infected in human Calu3 cells assessed as decrease in bacterial count from original inoculum at high compound concentration after 24 hrs at pH 7.4. The assay is classed as functional, Calu-3. The essentials:
(§1)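 Primary human skin keratinocytes or Calu-3 bronchial epithelial cells, given an inoculum of 5 × 10⁷ to 1 × 10⁸ bacteria/ml and 2 h for internalization. Post-phagocytosis load 1.5 × 10⁶ to 3.0 × 10⁶ CFU per mg cell protein. Cloxacillin dose range in mg/liter for 24 h, n = 3. Hill-derived Emin, Emax and EC50; static concentration interpolated.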

Assay [2] concerns Staphylococcus aureus. Briefly: Bacteriostatic activity against hospital acquired methicillin-resistant Staphylococcus aureus HMC546 infected in human THP-1 cells assessed as decrease in bacterial growth after 24 hrs at pH 5.5. The assay is classed as functional. In short, it runs like this:
(§2)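 Human THP-1 macrophages infected with each S. aureus strain. Cloxacillin added extracellularly at about 0.01× to 100× the broth MIC measured at pH 5.5, with gentamicin 0.5 mg/liter to stop extracellular growth. Incubated 24 h. CFU counted per mg cell protein as change from the post-phagocytosis inoculum, n = 3. Emin, Emax and EC50 from a Hill fit; static concentration by graphical interpolation.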

The subject of assay [3] is Staphylococcus aureus. Briefly: Antimicrobial activity against beta-lactamase negative methicillin-susceptible Staphylococcus aureus ATCC 25923 infected in human THP-1 cells assessed as decrease in bacterial count from original inoculum at high compound concentration after 24 hrs at pH 7.4. The assay is classed as functional.
Assay [4] concerns Staphylococcus aureus. Briefly: Antimicrobial activity against hospital acquired methicillin-resistant Staphylococcus aureus N4120210 obtained from urinary tract infection patient by broth microdilution method at pH 5.5. The assay is classed as functional. The conditions noted are these: N4120210, Urine. (Broth dilution looks for growth in wells or tubes with falling amounts of substance.)

The test system of assay [5] is Staphylococcus aureus. As to the kind of experiment: Antimicrobial activity against hospital acquired methicillin-resistant and vancomycin-intermediate Staphylococcus aureus NRS18 obtained from wound, skin and soft tissue infection of patient infected in human THP-1 cells assessed as increase in bacterial count from original inoculum at low compound concentration after 24 hrs at pH 5.5. The assay is classed as functional. The essentials:
as §2

Assay [6] deals with Staphylococcus aureus. As to the kind of experiment: Antimicrobial activity against animal acquired methicillin-resistant Staphylococcus aureus N7112046 infected in human THP-1 cells assessed as decrease in bacterial count from original inoculum at high compound concentration after 24 hrs at pH 5.5. The assay is classed as functional. In short, it runs like this:
(§3)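 Bacteria phagocytosed by unactivated human THP-1 macrophages, then incubated 24 h with extracellular antibiotic at about 0.01× to 100× the pH 5.5 broth MIC. CFU per mg cell protein counted against the original inoculum, n = 3. A Hill-equation fit (slope factor 1) gave Emin and Emax, extrapolated to infinitely low and high concentration, and EC50. Static concentration was graphically interpolated.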

For assay [7], the system named is Staphylococcus aureus. Briefly: Antimicrobial activity against hospital acquired methicillin-resistant Staphylococcus aureus N4120032 obtained from wound infection of patient infected in human THP-1 cells assessed as increase in bacterial count from original inoculum at low compound concentration after 24 hrs at pH 5.5. The assay is classed as functional. In short, it runs like this:
as §3

In assay [8] the test system is Staphylococcus aureus. As to the kind of experiment: Antimicrobial activity against intracellular hospital acquired methicillin-resistant Staphylococcus aureus ATCC 33591 infected in human keratinocytes assessed as decrease in bacterial count from original inoculum at high compound concentration after 24 hrs at pH 7.4. The assay is classed as functional. The essentials:
as §1

Assay [9] concerns Staphylococcus aureus. Briefly: Antimicrobial activity against Panton-valentine leukocidin positive community acquired methicillin-resistant Staphylococcus aureus N4090440 obtained from wound infection of patient by broth microdilution method at pH 5.5. The assay is classed as functional.
Assay [10] relates to Staphylococcus aureus. Briefly: Antimicrobial activity against animal acquired methicillin-resistant Staphylococcus aureus N7112046 by broth microdilution method at pH 5.5. The assay is classed as functional.
Assay [11] deals with Staphylococcus aureus. Briefly: Bacteriostatic activity against Panton-valentine leukocidin positive community acquired methicillin-resistant Staphylococcus aureus NRS192 infected in human THP-1 cells assessed as decrease in bacterial growth after 24 hrs at pH 5.5. The assay is classed as functional. In short, it runs like this:
as §2

Assay [12] relates to Staphylococcus aureus. As to the kind of experiment: Antimicrobial activity against hospital acquired methicillin-resistant and vancomycin-intermediate Staphylococcus aureus VRS2 obtained from wound, skin and soft tissue infection of patient infected in human THP-1 cells assessed as decrease in bacterial growth after 24 hrs at pH 5.5. The assay is classed as functional, cell-based. The conditions noted are these: VRS2, THP-1, 24 h. The essentials:
as §2

Assay [13] has as its system Staphylococcus aureus. Briefly: Antimicrobial activity against hospital acquired methicillin-resistant Staphylococcus aureus ATCC 33591 infected in human THP-1 cells assessed as decrease in bacterial count from original inoculum at high compound concentration after 24 hrs at pH 7.4. The assay is classed as functional.
In assay [14] the test system is Staphylococcus aureus. As to the kind of experiment: Bacteriostatic activity against Panton-valentine leukocidin positive community acquired methicillin-resistant Staphylococcus aureus N4042228 infected in human THP-1 cells assessed as decrease in bacterial growth after 24 hrs at pH 5.5. The assay is classed as functional. In short, it runs like this:
as §2

The test system of assay [15] is Staphylococcus aureus. As to the kind of experiment: Bacteriostatic activity against hospital acquired methicillin-resistant and vancomycin-intermediate Staphylococcus aureus NRS126 infected in human THP-1 cells assessed as decrease in bacterial growth after 24 hrs at pH 5.5. The assay is classed as functional. In short, it runs like this: as §2
In assay [16] the test system is Staphylococcus aureus. Briefly: Antimicrobial activity against intracellular beta-lactamase negative methicillin-susceptible Staphylococcus aureus ATCC 25923 infected in human Calu3 cells assessed as increase in bacterial count from original inoculum at low compound concentration after 24 hrs at pH 7.4. The assay is classed as functional, Calu-3. In short, it runs like this: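 Primary human skin keratinocytes or Calu-3 bronchial epithelial cells infected with MSSA ATCC 25923 at 5 × 10⁷ to 1 × 10⁸ bacteria/ml, 2 h internalization. Postphagocytosis inoculum 1.5 × 10⁶ to 3.0 × 10⁶ CFU/mg protein. Cloxacillin concentration range for 24 h; CFU/mg protein change vs. inoculum (n = 3). Hill fit gives Emin/Emax; static concentration by graphical interpolation.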

Assay [17] deals with Staphylococcus aureus. Briefly: Bacteriostatic activity against constitutive beta-lactamase negative methicillin-resistant Staphylococcus aureus COL NRS100 infected in human THP-1 cells assessed as decrease in bacterial growth after 24 hrs at pH 5.5. The assay is classed as functional. In short, it runs like this: as §2
The test system of assay [18] is Staphylococcus aureus. Briefly: Antimicrobial activity against Panton-valentine leukocidin positive community acquired methicillin-resistant Staphylococcus aureus N4042228 infected in human THP-1 cells assessed as decrease in bacterial growth after 24 hrs at pH 5.5. The assay is classed as functional, organism-based. The conditions noted are these: N4042228, THP-1, 24 h. In short, it runs like this: as §3

Assay [19] relates to Staphylococcus aureus. As to the kind of experiment: Antimicrobial activity against Panton-valentine leukocidin positive community acquired methicillin-resistant Staphylococcus aureus N4090440 obtained from wound infection of patient by broth microdilution method at pH 7.4. The assay is classed as functional. In short, it runs like this:
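Minimal inhibitory concentration by broth microdilution at pH 7.4, read in mg/liter. The MRSA genotype was confirmed by mecA PCR, and the SCCmec subgroup was assigned by multiplex PCR.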

The test system of assay [20] is Staphylococcus aureus. Briefly: Antimicrobial activity against Panton-valentine leukocidin positive community acquired methicillin-resistant Staphylococcus aureus NRS192 obtained from patient with pneumonia and septic arthritis infected in human THP-1 cells assessed as increase in bacterial count from original inoculum at low compound concentration after 24 hrs at pH 5.5. The assay is classed as functional. The essentials: as §3

Assay [21] relates to Staphylococcus aureus. As to the kind of experiment: Antimicrobial activity against beta-lactamase negative methicillin-susceptible Staphylococcus aureus ATCC 25923 infected in human THP-1 cells assessed as decrease in bacterial growth after 24 hrs at pH 7.4. The conditions noted are these: ATCC 25923, THP-1, 24 h. The assay is classed as functional, organism-based.
Assay [22] has as its system Staphylococcus aureus. Briefly: Antimicrobial activity against hospital acquired methicillin-resistant Staphylococcus aureus N4120210 obtained from urinary tract infection of patient infected in human THP-1 cells assessed as increase in bacterial count from original inoculum at low compound concentration after 24 hrs at pH 5.5. The assay is classed as functional, Urine. The essentials: as §3

1 compound from ChEMBL document CHEMBL1649111, “Restoration of susceptibility of intracellular methicillin-resistant Staphylococcus aureus to beta-lactams: comparison of strains, cells, and antibiotics” (Antimicrob Agents Chemother, 2008) can be followed below.

Values after ≈ are worked out from the molar mass of the structure shown.

In the case of `Cc1onc(-c2ccccc2Cl)c1C(=O)N[C@@H]1C(=O)N2[C@@H]1SC(C)(C)[C@@H]2C(=O)O` [CLOXACILLIN], the log10cfu with Staphylococcus aureus [1] came to 0.99; in the assay on Staphylococcus aureus [3], 0.77; with Staphylococcus aureus [5] it was 2.07; with Staphylococcus aureus [6] it was 0.72; in the assay on Staphylococcus aureus [7], 2.63; with Staphylococcus aureus [8], 0.6. The log10cfu with Staphylococcus aureus [13] was determined as 0.55; in the assay on Staphylococcus aureus [16], 3.19; with Staphylococcus aureus [20], 1.84; with Staphylococcus aureus [22] it was 2.6. The Activity in the assay on Staphylococcus aureus [2] is 11.7 ×MIC; with Staphylococcus aureus [11], 16.6 ×MIC; with Staphylococcus aureus [14], 45.7 ×MIC; with Staphylococcus aureus [15] it was 20.9 ×MIC; in the assay with Staphylococcus aureus [17], 8.31 ×MIC. Moreover, the minimal inhibitory concentration (MIC) (commonly the lowest concentration found to suppress growth) came to 0.06 µg/mL (≈ 0.138 µM) with Staphylococcus aureus [4], 0.03 µg/mL (≈ 0.0688 µM) in the assay on Staphylococcus aureus [9], 0.125 µg/mL (≈ 0.287 µM) in the assay on Staphylococcus aureus [10] and 0.5 µg/mL (≈ 1.15 µM) in the assay on Staphylococcus aureus [19]. For the same compound, the EC50 with Staphylococcus aureus [12] came out at 3.63 ×MIC; in the assay with Staphylococcus aureus [18], 10.8 ×MIC; in the assay on Staphylococcus aureus [21], 0.27 µg/mL (≈ 0.619 µM).
